ChEMBL document CHEMBL3414543, “Novel series of benzoquinones with high potency against 5-lipoxygenase in human polymorphonuclear leukocytes” (Eur J Med Chem, 2015)

Assays:
[1] = target: T1, Polyunsaturated fatty acid 5-lipoxygenase (Homo sapiens, UniProt P09917); test: Inhibition of 5-LOX in A23187-stimulated human blood PMNL assessed as reduction in lipoxygenase products formation in presence of arachidonic acid pre-incubated for 15 mins followed by stimulation with A23187 for 10 mins by RP-HPLC based cell based assay
T1 sequence (P09917 whole entry): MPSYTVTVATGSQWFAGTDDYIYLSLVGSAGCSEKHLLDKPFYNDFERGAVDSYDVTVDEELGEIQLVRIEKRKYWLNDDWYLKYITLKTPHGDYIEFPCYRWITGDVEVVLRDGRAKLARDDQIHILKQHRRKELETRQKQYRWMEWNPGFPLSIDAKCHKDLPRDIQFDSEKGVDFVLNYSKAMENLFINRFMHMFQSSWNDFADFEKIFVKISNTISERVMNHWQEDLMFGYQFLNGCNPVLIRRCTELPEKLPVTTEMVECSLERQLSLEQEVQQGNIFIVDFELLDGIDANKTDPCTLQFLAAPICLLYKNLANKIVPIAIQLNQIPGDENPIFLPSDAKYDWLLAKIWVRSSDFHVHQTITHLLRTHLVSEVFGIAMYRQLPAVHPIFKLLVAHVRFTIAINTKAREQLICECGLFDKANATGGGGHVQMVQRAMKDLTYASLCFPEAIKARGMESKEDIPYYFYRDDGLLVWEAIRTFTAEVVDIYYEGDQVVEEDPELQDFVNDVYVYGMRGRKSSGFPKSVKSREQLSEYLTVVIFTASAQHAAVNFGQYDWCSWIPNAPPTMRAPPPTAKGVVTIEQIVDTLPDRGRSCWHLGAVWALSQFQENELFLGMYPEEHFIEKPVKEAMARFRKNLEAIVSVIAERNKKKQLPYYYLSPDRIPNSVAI
Outline: (§1)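 Human PMNL (5 × 10⁶ in 1 ml PBS pH 7.4, 1 mg/ml glucose, 1 mM CaCl₂), preincubated 15 min at 37 °C with compound or 0.1% DMSO, then stimulated 10 min at 37 °C with A23187, with or without AA. 5-LO products measured. Values are mean ± S.E. of 3–4 independent experiments. IC₅₀ read graphically from 4–5 concentrations.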

[2] = target: T2, Polyunsaturated fatty acid lipoxygenase ALOX15 (Homo sapiens) (UniProt P16050); test: Inhibition of 15-LOX-1 in human blood PMNL assessed as remaining activity by measuring 15-HETE synthesis at 10 uM
T2 sequence (whole entry): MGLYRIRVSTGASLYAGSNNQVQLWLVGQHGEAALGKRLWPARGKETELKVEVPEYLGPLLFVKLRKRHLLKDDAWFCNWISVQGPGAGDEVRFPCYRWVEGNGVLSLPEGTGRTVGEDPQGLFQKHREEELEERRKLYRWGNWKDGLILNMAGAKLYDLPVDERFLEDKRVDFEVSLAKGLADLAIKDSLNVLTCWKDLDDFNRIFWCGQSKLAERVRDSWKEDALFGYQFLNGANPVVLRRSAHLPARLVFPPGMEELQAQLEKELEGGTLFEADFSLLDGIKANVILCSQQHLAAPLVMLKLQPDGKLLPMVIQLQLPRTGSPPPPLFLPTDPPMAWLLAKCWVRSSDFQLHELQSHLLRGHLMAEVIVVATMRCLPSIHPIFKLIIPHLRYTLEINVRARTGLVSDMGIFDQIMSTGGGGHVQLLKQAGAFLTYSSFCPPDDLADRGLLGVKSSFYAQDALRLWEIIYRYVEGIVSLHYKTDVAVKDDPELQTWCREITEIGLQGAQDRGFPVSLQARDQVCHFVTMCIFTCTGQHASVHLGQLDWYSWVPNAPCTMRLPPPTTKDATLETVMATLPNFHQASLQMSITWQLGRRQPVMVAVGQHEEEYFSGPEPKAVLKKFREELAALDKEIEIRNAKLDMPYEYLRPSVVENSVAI
Outline: (§2)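 PMNL isolated from heparinized blood of fasted healthy donors by dextran sedimentation and Nycoprep centrifugation, with hypotonic lysis of erythrocytes. Cells at 5 × 10⁶ in 1 ml PBS pH 7.4 with 1 mg/ml glucose and 1 mM CaCl₂, preincubated 15 min at 37 °C with compound or 0.1% DMSO vehicle, then stimulated 10 min at 37 °C. 12-HETE or 15-HETE formation measured.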

[3] = target: T3, Polyunsaturated fatty acid 5-lipoxygenase (Homo sapiens) (UniProt P09917); test: Inhibition of 5-LOX in A23187-stimulated human blood PMNL assessed as remaining activity by measuring lipoxygenase products formation at 10 uM in presence of arachidonic acid pre-incubated for 15 mins followed by stimulation with A23187 for 10 mins by RP-HPLC based cell based assay; outline: as §1
T3 sequence (whole entry): T1 sequence (P09917 whole entry)

[4] = target: T4, Polyunsaturated fatty acid lipoxygenase ALOX12 (Homo sapiens) (UniProt P18054); test: Inhibition of 12-LOX in human blood PMNL assessed as remaining activity by measuring 12-HETE synthesis at 10 uM; outline: as §2
T4 sequence (whole entry): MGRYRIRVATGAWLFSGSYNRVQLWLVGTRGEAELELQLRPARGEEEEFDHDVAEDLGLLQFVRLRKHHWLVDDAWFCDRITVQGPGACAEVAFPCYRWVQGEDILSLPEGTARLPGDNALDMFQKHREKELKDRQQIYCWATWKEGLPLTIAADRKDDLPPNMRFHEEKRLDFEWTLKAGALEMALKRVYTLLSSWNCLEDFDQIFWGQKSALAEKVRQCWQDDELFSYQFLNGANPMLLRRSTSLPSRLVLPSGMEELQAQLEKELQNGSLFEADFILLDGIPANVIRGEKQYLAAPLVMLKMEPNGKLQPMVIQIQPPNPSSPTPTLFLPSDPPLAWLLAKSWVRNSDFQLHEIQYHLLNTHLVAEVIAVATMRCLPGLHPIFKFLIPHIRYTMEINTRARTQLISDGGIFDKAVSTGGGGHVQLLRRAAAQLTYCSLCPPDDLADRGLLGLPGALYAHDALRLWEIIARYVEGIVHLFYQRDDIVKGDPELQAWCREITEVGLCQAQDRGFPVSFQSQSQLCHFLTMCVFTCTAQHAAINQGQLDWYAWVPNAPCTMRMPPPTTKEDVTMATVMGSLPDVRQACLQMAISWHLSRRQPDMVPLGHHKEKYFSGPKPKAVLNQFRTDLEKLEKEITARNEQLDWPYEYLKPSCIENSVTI

[5] = target: T3, Polyunsaturated fatty acid 5-lipoxygenase (Homo sapiens); test: Inhibition of 5-LOX in A23187-stimulated human blood PMNL assessed as remaining activity by measuring lipoxygenase products formation at 10 uM pre-incubated for 15 mins followed by stimulation with A23187 for 10 mins by RP-HPLC based cell based assay; outline: as §1
[6] = target: T1, Polyunsaturated fatty acid 5-lipoxygenase; test: Inhibition of human recombinant 5-LOX expressed in Escherichia coli BL21 incubated for 10 mins in presence of arachidonic acid by RP-HPLC based cell-free assay
Outline: (§3)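 Recombinant human 5-LO, semi-purified from a 40,000 × g lysate supernatant on ATP-agarose, diluted in ice-cold PBS with 1 mM EDTA and 1 mM ATP. Preincubated 10 min at 4 °C with compound or 0.1% DMSO, warmed 30 s at 37 °C, then started with 2 mM CaCl₂ plus 20 µM AA. Reaction 10 min at 37 °C, stopped with cold methanol, products by RP-HPLC. IC₅₀ from 4–5 concentrations.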

[7] = target: T1, Polyunsaturated fatty acid 5-lipoxygenase; test: Inhibition of 5-LOX in A23187-stimulated human blood PMNL assessed as reduction in lipoxygenase products formation pre-incubated for 15 mins followed by stimulation with A23187 for 10 mins by RP-HPLC based cell based assay; outline: as §1
[8] = target: T3, Polyunsaturated fatty acid 5-lipoxygenase (Homo sapiens); test: Inhibition of human recombinant 5-LOX expressed in Escherichia coli BL21 assessed as remaining activity at 10 uM incubated for 10 mins in presence of arachidonic acid by RP-HPLC based cell-free assay; outline: as §3
Homo sapiens [9] = species: Homo sapiens; test: Selectivity index, ratio of inhibition for 12-LOX in human blood PMNL to IC50 for 5-LOX in human blood PMNL
Homo sapiens [10] = species: Homo sapiens; test: Selectivity index, ratio of inhibition for […] in human blood PMNL to IC50 for 5-LOX in human blood PMNL

Row | IC50 [1] | Activity [2] | Activity [3] | Activity [4] | Activity [5] | IC50 [6] | IC50 [7] | Activity [8] | Selectivity Index (Homo sapiens [9]) | Selectivity Index (Homo sapiens [10]) | Compound
1 | > 10000 nM | 89.8% | 79.9% | 105% | 134% | 4000 nM | > 10000 nM |  |  |  | CCCCCCC1=C(O)C(=O)C=C(O)C1=O
2 | 150 nM | 133% |  | 135% |  | 130 nM | 29 nM |  | > 66 | > 66 | CCCCCCCCCCCCC1=C(OC)C(OC)=CC(=O)C1=O
3 | 50 nM | 137% |  | 78.5% |  | 80 nM | 120 nM |  | > 66 | > 66 | CCCCCCCCCCCCCC1=C(OC)C(OC)=CC(=O)C1=O

The remaining lines, values behind:

Row | Compound | IC50 [1] | Activity [2] | Activity [3] | Activity [4] | Activity [5] | IC50 [6] | IC50 [7] | Activity [8] | Selectivity Index (Homo sapiens [9]) | Selectivity Index (Homo sapiens [10])
4 | CCCCCCCCC1=C(O)C(=O)C=C(O)C1=O | > 10000 nM | 88.9% | 80.1% | 75.7% | 53.5% | 380 nM | > 10000 nM |  |  | 
5 | COC1=CC(=O)C(O)=C(C/C=C(\C)CCC=C(C)C)C1=O | > 10000 nM | 112% | 65.9% | 101% |  | > 10000 nM | 4100 nM | 73.6% |  | 
6 | CCCCCCC1=C(O)C(=O)C=C(OC)C1=O | > 10000 nM | 65.8% | 64.1% | 44.5% | 68.9% | > 10000 nM | > 10000 nM | 71.1% |  | 
7 | CCCCC1=C(O)C(=O)C=C(OC)C1=O | > 10000 nM | 112% | 95.7% | 91.2% | 86% | > 10000 nM | > 10000 nM | 70.5% |  | 
8 | CCCCCCCCCCCC1=C(OC)C(OC)=CC(=O)C1=O | 100 nM | 105% |  | 236% |  | 90 nM | 60 nM |  | > 66 | > 66
9 | CC(C)=CCC/C(C)=C/CC1=C(O)C(=O)C=C(O)C1=O | > 10000 nM | 92% | 81.9% | 80.5% | 114% | 1800 nM | > 10000 nM |  |  | 
